Source: ChEMBL document CHEMBL2010661, “Optimization of 2,4-diarylanilines as non-nucleoside HIV-1 reverse transcriptase inhibitors” (Bioorg Med Chem Lett, 2012)
Converted amounts (≈) assume the structure as drawn.

Legend:
[1] = tested on: Human immunodeficiency virus 1; experiment: Antiviral activity against Human immunodeficiency virus 1 harboring reverse transcriptase E138K mutant; assay type: functional, organism-based
[2] = tested on: Liver microsomes; experiment: Half life in human liver microsomes at 1 uM; assay type: ADME, Microsome
Procedure, shortened: (§1)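 1 μM compound (diluted from DMSO stock via ACN) at 37 °C in 0.1 M potassium phosphate pH 7.4 with 0.1 mg/mL human liver microsomes and 5 mM MgCl2. NADPH (1.0 mM final) started the reaction.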

[3] = tested on: Liver microsomes; experiment: Clearance in human liver microsomes at 1 uM; assay type: ADME, Microsome; procedure, shortened: as §1
[4] = tested on: Liver microsomes; experiment: Half life in rat liver microsomes at 1 uM; assay type: ADME, Microsome
Procedure, shortened: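 Rat liver microsome incubation of 1 μM compound at 37 °C in 0.1 M potassium phosphate pH 7.4 with 5 mM MgCl2. NADPH (1.0 mM final) started the reaction, with ice-cold ACN quench at 0–60 min, in duplicate. […] Means of at least two experiments.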

[5] = tested on: Human immunodeficiency virus 1; experiment: Antiviral activity against Human immunodeficiency virus 1 NL4-3 infected in human TZM-bl cells assessed as inhibition of viral replication; assay type: functional, organism-based; settings: Human immunodeficiency virus 1, NL4-3, TZM-bl
[6] = Cytotoxicity against human TZM-bl cells; assay type: cell-based
[7] = Selectivity index, ratio of CC50 for human TZM-bl cells to EC50 for Human immunodeficiency virus 1 NL4-3; assay type: toxicity, cell-based; settings: read-out: Ratio CC50/EC50
[8] = Aqueous solubility of the compound at pH 7.4 by HPLC/UV analysis; assay type: physicochemical; settings: buffer
[9] = Aqueous solubility of the compound at pH 2 by HPLC/UV analysis; assay type: physicochemical; settings: buffer
[10] = tested on: Human immunodeficiency virus 1; experiment: Antiviral activity against multi-reverse transcriptase-resistant Human immunodeficiency virus 1; assay type: functional, organism-based
[11] = tested on: Human immunodeficiency virus 1; experiment: Antiviral activity against Human immunodeficiency virus 1 harboring reverse transcriptase K101E mutant; assay type: functional, organism-based
Procedure, shortened: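 EC50 against the resistant strain (RTMDR1, K101E or E138K), from experiments run at least in triplicate and reported as mean ± SD.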

Compound | EC50 [1] [nM] | t1/2 [2] [h] | CLH [3] [µL/min/mg] | t1/2 [4] [h] | EC50 [5] [nM] | CC50 [6] [nM] | selectivity ratio [7] | solubility [8] [µg/mL] | solubility [9] [µg/mL] | EC50 [10] [nM] | EC50 [11] [nM]
Cc1cc(/C=C/C#N)cc(C)c1Oc1cc(Nc2ccc(C#N)cc2)c(N)cc1[N+](=O)[O-] | 11.3 | 0.783 | 150 | 2.32 |  |  |  |  |  |  | 
COC(=O)c1cc(N)c(Nc2ccc(C#N)cc2)cc1Oc1c(C)cc(/C=C/C#N)cc1C |  |  |  |  | 2.74 | > 22800 | > 8460 | 1.3 (≈ 2.96 µM) | 1.75 (≈ 3.99 µM) |  | 
Cc1cc(/C=C/C#N)cc(C)c1Oc1cc(Nc2ccc(C#N)cc2)c(N)cc1C(=O)O |  |  |  |  | 230 | 14900 | 65 | 117 (≈ 276 µM) | 4.4 (≈ 10.4 µM) |  | 
Cc1cc(/C=C/C#N)cc(C)c1Oc1cc(Nc2ccc(C#N)cc2)c(N)cc1C(N)=O | 9 | 0.583 | 200 | 2.03 | 0.87 | > 23600 | > 27100 | 0.63 (≈ 1.49 µM) | 2.1 (≈ 4.96 µM) | 0.31 | 8.8
CNC(=O)c1cc(N)c(Nc2ccc(C#N)cc2)cc1Oc1c(C)cc(/C=C/C#N)cc1C |  |  |  |  | 5.72 | > 9200 | > 1610 | 1.32 (≈ 3.02 µM) | 8.63 (≈ 19.7 µM) |  | 
Cc1cc(/C=C/C#N)cc(C)c1Oc1cc(Nc2ccc(C#N)cc2)c(N)cc1CO | 3.9 | 0.5 | 230 | 1.4 | 0.53 | 16300 | 30800 | 3.23 (≈ 7.87 µM) | 21 (≈ 51.2 µM) | 0.36 | 3.4
Cc1cc(/C=C/C#N)cc(C)c1Nc1ccnc(Nc2ccc(C#N)cc2)n1 [RILPIVIRINE] |  | 0.567 | 200 | 2 |  | 19400 |  |  |  |  | 
